Assay results taken from ChEMBL document CHEMBL2390884, “Design, synthesis and antiproliferative activity studies of novel 1,2,3-triazole-dithiocarbamate-urea hybrids” (Eur J Med Chem, 2013).
Calls of active or inactive are those of the source. The rule behind the calls is not given here.

Legend:
[1] = Cytotoxicity against human EC9706 cells after 72 hrs by MTT assay; format: functional, cell-based; settings: EC9706, 72 h
MCF7 = assay: Cytotoxicity against human MCF7 cells after 72 hrs by MTT assay; format: functional, cell-based; settings: MCF7, 72 h
SMMC-7721 = assay: Cytotoxicity against human SMMC7721 cells after 72 hrs by MTT assay; format: functional, cell-based; settings: SMMC-7721, 72 h
MGC-803 [2] = assay: Cytotoxicity against human MGC803 cells after 72 hrs by MTT assay; format: functional, cell-based; settings: MGC-803, 72 h
MGC-803 [3] = assay: Induction of apoptosis in human MGC803 cells assessed as nuclear fragmentation at 0.25 to 1 uM after 12 hrs by Hoechst 33258 staining-based fluorescence microscopy; format: functional, cell-based
Method in brief: (§1)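 MGC-803 cells seeded at 8×10^3 cells/well, treated 12 h at 0, 0.25, 0.5 or 1.0 µmol/L; cells collected, fixed, stained 20 min with Hoechst 33258, washed with PBS; nuclear shrinkage, chromatin condensation, intense fluorescence and fragmentation scored by fluorescence microscopy.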

MGC-803 [4] = assay: Induction of apoptosis in human MGC803 cells assessed as chromatin condensation at 0.25 to 1 uM after 12 hrs by Hoechst 33258 staining-based fluorescence microscopy; format: functional, cell-based; method in brief: as §1
MGC-803 [5] = assay: Induction of apoptosis in human MGC803 cells assessed as nuclear shrinkage at 0.25 to 1 uM after 12 hrs by Hoechst 33258 staining-based fluorescence microscopy; format: functional, cell-based; method in brief: as §1
HEK293 = assay: Cytotoxicity against human HEK293 cells up to 55 uM after 72 hrs by MTT assay; format: cell-based; settings: hek293, 72 h
Method in brief: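 HEK293 cells seeded at 5×10^3 per well, grown 24 h at 37°C, then medium replaced with compound-containing medium over a concentration range; 72 h exposure; MTT (5 mg/mL stock) added for 4 h at 37°C, formazan dissolved in DMSO, absorbance read at 570 nm. Triplicate per concentration, experiment repeated three times.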

MGC-803 [6] = assay: Cell cycle arrest in human MGC803 cells assessed as reduction in G1 phase accumulation after 12 to 24 hrs by propidium iodide staining-based flow cytometry; format: functional
Method in brief: (§2)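 Exponentially growing MGC-803 cells (5×10^5) treated at 0, 0.25, 0.5 or 1.0 µmol/L for 12 or 24 h; cells collected, fixed in ice-cold 70% ethanol, treated with buffer containing RNAse A and 0.1% Triton X-100, stained with PI; DNA content analysed by flow cytometry to give percentages of cells in G1, S and G2/M phases.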

MGC-803 [7] = assay: Cell cycle arrest in human MGC803 cells assessed as reduction in S phase accumulation after 12 to 24 hrs by propidium iodide staining-based flow cytometry; format: functional; method in brief: as §2
MGC-803 [8] = assay: Cell cycle arrest in human MGC803 cells assessed as accumulation at G2/M phase after 12 to 24 hrs by propidium iodide staining-based flow cytometry; format: functional; method in brief: as §2
MGC-803 [9] = assay: Cell cycle arrest in human MGC803 cells assessed as reduction in S phase accumulation at 0.25 to 1 uM by propidium iodide staining-based flow cytometry; format: functional; settings: TDE = time-dependent effect; method in brief: as §2
MGC-803 [10] = assay: Cell cycle arrest in human MGC803 cells assessed as accumulation at G2/M phase at 0.25 to 1 uM by propidium iodide staining-based flow cytometry; format: functional; settings: TDE = time-dependent effect; method in brief: as §2
MGC-803 [11] = assay: Cell cycle arrest in human MGC803 cells assessed as reduction in G1 phase accumulation at 0.25 to 1 uM by propidium iodide staining-based flow cytometry; format: functional; settings: TDE = time-dependent effect; method in brief: as §2
MGC-803 [12] = assay: Cell cycle arrest in human MGC803 cells assessed as accumulation at G2/M phase at 1 uM after 24 hrs by propidium iodide staining-based flow cytometry; format: functional; method in brief: as §2
MGC-803 [13] = assay: Cell cycle arrest in human MGC803 cells assessed as accumulation at G2/M phase at 0.25 uM after 24 hrs by propidium iodide staining-based flow cytometry; format: functional; method in brief: as §2
MGC-803 [14] = assay: Cell cycle arrest in human MGC803 cells assessed as accumulation at G2/M phase at 0.5 uM after 24 hrs by propidium iodide staining-based flow cytometry; format: functional; method in brief: as §2
MGC-803 [15] = assay: Cell cycle arrest in human MGC803 cells assessed as accumulation at G2/M phase at 1 uM after 12 hrs by propidium iodide staining-based flow cytometry; format: functional; method in brief: as §2
MGC-803 [16] = assay: Cell cycle arrest in human MGC803 cells assessed as accumulation at G2/M phase at 0.5 uM after 12 hrs by propidium iodide staining-based flow cytometry; format: functional; method in brief: as §2
MGC-803 [17] = assay: Cell cycle arrest in human MGC803 cells assessed as accumulation at S phase at 1 uM after 24 hrs by propidium iodide staining-based flow cytometry; format: functional; method in brief: as §2
MGC-803 [18] = assay: Cell cycle arrest in human MGC803 cells assessed as accumulation at G2/M phase at 0.25 uM after 12 hrs by propidium iodide staining-based flow cytometry; format: functional; method in brief: as §2
MGC-803 [19] = assay: Cell cycle arrest in human MGC803 cells assessed as accumulation at S phase at 0.5 uM after 24 hrs by propidium iodide staining-based flow cytometry; format: functional; method in brief: as §2
MGC-803 [20] = assay: Cell cycle arrest in human MGC803 cells assessed as accumulation at S phase at 0.25 uM after 24 hrs by propidium iodide staining-based flow cytometry; format: functional; method in brief: as §2
MGC-803 [21] = assay: Cell cycle arrest in human MGC803 cells assessed as accumulation at S phase at 1 uM after 12 hrs by propidium iodide staining-based flow cytometry; format: functional; method in brief: as §2
MGC-803 [22] = assay: Cell cycle arrest in human MGC803 cells assessed as accumulation at S phase at 0.5 uM after 12 hrs by propidium iodide staining-based flow cytometry; format: functional; method in brief: as §2
MGC-803 [23] = assay: Cell cycle arrest in human MGC803 cells assessed as accumulation at S phase at 0.25 uM after 12 hrs by propidium iodide staining-based flow cytometry; format: functional; method in brief: as §2
MGC-803 [24] = assay: Cell cycle arrest in human MGC803 cells assessed as accumulation at G0/G1 phase at 0.5 uM after 24 hrs by propidium iodide staining-based flow cytometry; format: functional; method in brief: as §2
MGC-803 [25] = assay: Cell cycle arrest in human MGC803 cells assessed as accumulation at G0/G1 phase at 1 uM after 24 hrs by propidium iodide staining-based flow cytometry; format: functional; method in brief: as §2
MGC-803 [26] = assay: Cell cycle arrest in human MGC803 cells assessed as accumulation at G0/G1 phase at 0.25 uM after 24 hrs by propidium iodide staining-based flow cytometry; format: functional; method in brief: as §2
MGC-803 [27] = assay: Cell cycle arrest in human MGC803 cells assessed as accumulation at G0/G1 phase at 1 uM after 12 hrs by propidium iodide staining-based flow cytometry; format: functional; method in brief: as §2
MGC-803 [28] = assay: Cell cycle arrest in human MGC803 cells assessed as accumulation at G0/G1 phase at 0.5 uM after 12 hrs by propidium iodide staining-based flow cytometry; format: functional; method in brief: as §2
MGC-803 [29] = assay: Cell cycle arrest in human MGC803 cells assessed as accumulation at G0/G1 phase at 0.25 uM after 12 hrs by propidium iodide staining-based flow cytometry; format: functional; method in brief: as §2

CCNC(=O)N1CCN(C(=S)SCc2cn(Cc3ccc(F)cc3)nn2)CC1
IC50 [1]: 27.8 µM | IC50 (MCF7): 3.66 µM | IC50 (SMMC-7721): 44.4 µM | IC50 (MGC-803 [2]): 2.17 µM

CCN(C)C(=O)N1CCN(C(=S)SCc2cn(Cc3ccc(C)cc3)nn2)CC1
IC50 [1]: 70.6 µM | IC50 (MCF7): 40.1 µM | IC50 (SMMC-7721): > 128 µM | IC50 (MGC-803 [2]): 8.27 µM

CCN(C)C(=O)N1CCN(C(=S)SCc2cn(Cc3ccc(F)cc3)nn2)CC1
IC50 [1]: 14.3 µM | IC50 (MCF7): 2.15 µM | IC50 (SMMC-7721): 23.7 µM | IC50 (MGC-803 [2]): 1.55 µM

CCN(C)C(=O)N1CCN(C(=S)SCc2cn(Cc3ccc(OC)cc3)nn2)CC1
IC50 [1]: > 128 µM | IC50 (MCF7): 21.4 µM | IC50 (SMMC-7721): > 128 µM | IC50 (MGC-803 [2]): 87.9 µM

COc1ccc(Cn2cc(CSC(=S)N3CCN(C(=O)NC(C)C)CC3)nn2)cc1
IC50 [1]: > 128 µM | IC50 (MCF7): 19.6 µM | IC50 (SMMC-7721): > 128 µM | IC50 (MGC-803 [2]): 99.2 µM

Cc1ccc(Cn2cc(CSC(=S)N3CCN(C(N)=O)CC3)nn2)cc1
IC50 [1]: > 128 µM | IC50 (MCF7): > 128 µM | IC50 (SMMC-7721): > 128 µM | IC50 (MGC-803 [2]): 29.9 µM

COc1ccc(Cn2cc(CSC(=S)N3CCN(C(N)=O)CC3)nn2)cc1
IC50 [1]: > 128 µM | IC50 (MCF7): > 128 µM | IC50 (SMMC-7721): > 128 µM | IC50 (MGC-803 [2]): > 128 µM

O=C(NC1CCCCC1)N1CCN(C(=S)SCc2cn(Cc3ccc(F)cc3)nn2)CC1
IC50 [1]: > 128 µM | IC50 (MCF7): > 128 µM | IC50 (SMMC-7721): > 128 µM | IC50 (MGC-803 [2]): > 128 µM

NC(=O)N1CCN(C(=S)SCc2cn(Cc3ccc(F)cc3)nn2)CC1
IC50 [1]: 62.7 µM | IC50 (MCF7): 22.1 µM | IC50 (SMMC-7721): > 128 µM | IC50 (MGC-803 [2]): 9.33 µM

CCNC(=O)N1CCN(C(=S)SCc2cn(Cc3ccc(Cl)cc3)nn2)CC1
IC50 [1]: > 128 µM | IC50 (MCF7): > 128 µM | IC50 (SMMC-7721): > 128 µM | IC50 (MGC-803 [2]): 35.4 µM

CCN(C)C(=O)N1CCN(C(=S)SCc2cn(Cc3ccccc3F)nn2)CC1
IC50 [1]: 15.6 µM | IC50 (MCF7): 7.21 µM | IC50 (SMMC-7721): 19.7 µM | IC50 (MGC-803 [2]): 5.86 µM

CC(C)NC(=O)N1CCN(C(=S)SCc2cn(Cc3ccccc3F)nn2)CC1
Activity (MGC-803 [3]): Active | Activity (MGC-803 [4]): Active | Activity (MGC-803 [5]): Active | Activity (HEK293): Non-toxic | IC50 [1]: 20.8 µM | IC50 (MCF7): 1.86 µM | IC50 (SMMC-7721): 7.13 µM | IC50 (MGC-803 [2]): 1.62 µM | Activity (MGC-803 [6]): Dose-dependent effect | Activity (MGC-803 [7]): Dose-dependent effect | Activity (MGC-803 [8]): Dose-dependent effect | Activity (MGC-803 [9]): tde | Activity (MGC-803 [10]): tde | Activity (MGC-803 [11]): tde | Activity (MGC-803 [12]): 74.95% | Activity (MGC-803 [13]): 32.93% | Activity (MGC-803 [14]): 68.71% | Activity (MGC-803 [15]): 59.86% | Activity (MGC-803 [16]): 50.35% | Activity (MGC-803 [17]): 15.66% | Activity (MGC-803 [18]): 21.86% | Activity (MGC-803 [19]): 17.4% | Activity (MGC-803 [20]): 35.96% | Activity (MGC-803 [21]): 39.11% | Activity (MGC-803 [22]): 26.26% | Activity (MGC-803 [23]): 39.06% | Activity (MGC-803 [24]): 10.9% | Activity (MGC-803 [25]): 2.99% | Activity (MGC-803 [26]): 31.47% | Activity (MGC-803 [27]): 6.02% | Activity (MGC-803 [28]): 19.1% | Activity (MGC-803 [29]): 38.7%

O=C(NC1CCCCC1)N1CCN(C(=S)SCc2cn(Cc3ccccc3F)nn2)CC1
IC50 [1]: 84.9 µM | IC50 (MCF7): 85 µM | IC50 (SMMC-7721): > 128 µM | IC50 (MGC-803 [2]): 36.5 µM

CCN(C)C(=O)N1CCN(C(=S)SCc2cn(Cc3ccc(Cl)cc3)nn2)CC1
IC50 [1]: 17.7 µM | IC50 (MCF7): 14.7 µM | IC50 (SMMC-7721): 38.2 µM | IC50 (MGC-803 [2]): 4.32 µM
